# Screening data: PubChem BioAssay, several laboratories
# This is a sample that favours compounds with a hit; in the whole collection about 5.7% have one here.
# Beta apoptosis: inhibitors of cytokine-induced beta cell apoptosis, primary screen, luminescence; INS-1E cytokine-induced death, ATP luminescence, 48 h; percent of positive-control rescue, neutral wells zero; protection from apoptosis, % (concentration not given with the values); 300,000 tested, 0.8% active; AID 435005, 2010;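 active = Every replicate reaches about 75%, or at least half do and their mean reaches it too, limit read from the data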;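 note: 0% = cytokine-treated negative control wells and 100% = positive control rescue; higher means more ATP so stronger rescue from cytokine killing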
# Calb FLC: C. albicans growth inhibition with fluconazole, primary screen, CaCi-2 strain, Alamar Blue fluorescence; C. albicans CaCi-2 (fluconazole-resistant clinical isolate) + fluconazole, 48 h; 300,000 tested, 0.57% active; growth inhibition, % (test concentration not listed); AID 1979, 2009;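 active = growth inhibition above about 58% in most replicates, limit read from the data, passing the limit was not always enough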;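 note: all wells also contain fluconazole at 8 µg/ml as a sub-toxic cotreatment; 0% = median of DMSO wells and 100% = median of geldanamycin control wells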
# CSC inhib: cancer stem cell viability inhibitors, primary screen, luminescence; cancer stem cell-like cells viability; inhibition, % at 7.5 µM; 300,000 tested, 1.1% active; in the data active = inhibition above about 75%; tested in HMLE shEcad cells
# SKKanGAS inh: S. pyogenes SKKanGAS growth inhibitors in kanamycin, primary screen, streptokinase expression inhibitor project, SKKanGAS strain, BacTiter-Glo luminescence | 6 h | inhibition, % at 7.5 µM | 300,000 tested, 1.3% active;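 active = mean replicate score, as percent of positive control median, at least 50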;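 note: strain carries kanamycin resistance gene driven by streptokinase promoter and grows in 40 µg/ml kanamycin; loss of luminescence reflects streptokinase promoter inhibition or plain growth inhibition; 0% = median of DMSO wells and 100% = positive control at its reference dose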
# Mdm2 MdmX PPI: inhibitors of human Mdm2-MdmX association, primary screen, cell-based, luminescence, split luciferase, SaOS-2, uHTS; Protein Mdm4 (Homo sapiens) + E3 ubiquitin-protein ligase Mdm2 (Homo sapiens), …; SaOS-2 split-luciferase Mdm2/MdmX complementation; inhibition, % at 8 µM; 330,000 tested, 3% active;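 active = inhibition of at least 50% at 8 µM in the primary screen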
# Target sequence (O15151 whole entry, looked up): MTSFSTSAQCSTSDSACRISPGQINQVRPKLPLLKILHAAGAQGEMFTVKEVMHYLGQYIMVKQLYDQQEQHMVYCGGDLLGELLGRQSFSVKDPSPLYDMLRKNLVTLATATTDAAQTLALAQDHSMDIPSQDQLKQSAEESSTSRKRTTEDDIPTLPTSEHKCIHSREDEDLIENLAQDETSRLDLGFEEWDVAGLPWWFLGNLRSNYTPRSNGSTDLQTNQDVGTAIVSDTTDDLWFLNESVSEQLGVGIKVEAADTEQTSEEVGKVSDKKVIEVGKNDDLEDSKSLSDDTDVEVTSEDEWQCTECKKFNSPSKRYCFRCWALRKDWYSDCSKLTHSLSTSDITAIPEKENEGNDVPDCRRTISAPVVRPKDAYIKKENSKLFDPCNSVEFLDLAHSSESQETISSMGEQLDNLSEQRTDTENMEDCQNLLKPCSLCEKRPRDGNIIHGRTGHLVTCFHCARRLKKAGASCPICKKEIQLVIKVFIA
# Target sequence (Q00987 whole entry, looked up): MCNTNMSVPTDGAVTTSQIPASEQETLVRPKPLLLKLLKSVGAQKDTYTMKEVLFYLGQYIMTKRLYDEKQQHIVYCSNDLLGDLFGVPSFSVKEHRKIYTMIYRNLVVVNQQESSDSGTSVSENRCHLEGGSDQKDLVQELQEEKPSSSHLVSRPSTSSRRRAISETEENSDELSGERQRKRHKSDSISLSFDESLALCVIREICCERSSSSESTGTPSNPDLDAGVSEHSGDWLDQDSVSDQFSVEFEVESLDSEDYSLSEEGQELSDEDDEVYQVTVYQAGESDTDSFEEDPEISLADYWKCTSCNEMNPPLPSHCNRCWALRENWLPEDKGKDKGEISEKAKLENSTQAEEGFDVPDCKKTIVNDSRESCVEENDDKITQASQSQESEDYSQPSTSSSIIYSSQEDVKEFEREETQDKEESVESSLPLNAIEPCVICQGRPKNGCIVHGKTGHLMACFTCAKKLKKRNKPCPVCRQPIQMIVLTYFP
# T cruzi repl: inhibitors of intracellular T. cruzi growth, primary screen, luminescence, NIH3T3 host cells. T. cruzi beta-gal in NIH3T3, 90 h. inhibition, % (no concentration beside the values). 300,000 tested, 1.4% active. AID 1885, 2009;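 active = mean inhibition across valid replicates above about 55%, limit read from the data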;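 note: signal also drops with host cell toxicity which is not excluded here; 0% = plate median of DMSO wells and 100% = zero luminescence signal; higher percent means less beta-gal luminescence so fewer parasites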
#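 compound dosing = single 50 nL compound addition per well in DMSO | material = NIH/3T3 host cells with β-galactosidase reporter T. cruzi | input = 5,000 host fibroblasts per well | timing = ≥90 h infection period, 3 h prior cell attachment | read-out basis = percent inhibition of parasite-derived β-gal signal | detection = GalScreen β-gal luminescence, detergent lysis, 60 min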
# The depositor's hits bear a star; ? = inconclusive; / = not tested or not shown.
SMILES,Beta apoptosis,Calb FLC,CSC inhib,SKKanGAS inh,Mdm2 MdmX PPI,T cruzi repl
COC(=O)c1cc(-c2ccc(Br)cc2)c2c(=O)[nH]c(=O)n(C)c2n1,6,-2,-3,62*,43,5
Cc1ccc(-c2nn(-c3ccccc3)cc2/C=N/O)cc1,-9,-10,25,58*,-32,19
CCn1c(-c2cc(-c3ccc(C)c(C)c3)nc3ccccc23)n[nH]c1=S,9,17,-4,12,2,22
Cc1ccc(S(=O)(=O)NNC(=O)c2ccc(NC(=O)C3CC3)cc2)cc1,2,111*,4,/,11,/
COc1ccc(NC(=O)c2[nH]c(C)c(C(C)=O)c2C)cc1S(=O)(=O)Nc1ccc(Br)cc1,3,1,10,30,49,56*
C=CC[C@@H](CC(=O)N[C@H](CO)Cc1ccccc1)C(=O)N[C@H](COC(=O)[C@@H](CC=C)CC(=O)OC(C)(C)C)Cc1ccccc1,3,/,/,/,4,/
O=C(Nc1cc(=O)[nH]c(=O)[nH]1)c1cccc(C(F)(F)F)c1,-2,27,0,-1,8,-9
CC(=O)Nc1ccc(NS(=O)(=O)c2cc(-c3cnc(C4CC4)o3)ccc2C)cc1,9,20,17,-3,3,12
CSc1nc2cc(Oc3cccc(Cl)c3Cl)c(Cl)cc2[nH]1,1,/,103*,96*,9,?
CC(=O)Nc1ccc(C2C(=O)c3ccccc3C2=O)cc1,-4,8,-1,51*,10,-11
COc1ccc(Cl)cc1NC(=S)N(CCCN1CCOCC1)Cc1cn(C)c2ccccc12,-1,7,8,5,26,32
O=C(NCCNC(=O)c1ccco1)c1ccco1,-2,-2,/,-1,33,-7
c1ccc(-c2cn(-c3ccccc3)c3ncnc(N4CCCCC4)c23)cc1,3,-6,71,67*,21,-2
O=C(CSc1cccc[n+]1[O-])Nc1ccccc1C(F)(F)F,-7,/,-4,/,-1,/
Cc1ccc(S(=O)(=O)/N=C2/C=C(Sc3ncn[nH]3)C(=O)c3ccccc32)cc1,98*,/,107*,/,/,/
Cc1ccc(C(=O)N/N=C\c2ccc(-c3ccc(Cl)c(Cl)c3)o2)cn1,8,-6,76*,0,24,6
C=CC[C@H](CC(=O)N(CCO)Cc1ccccc1)C(=O)N[C@@H](COC(=O)[C@@H](CC=C)CC(=O)OC(C)(C)C)Cc1c[nH]c2ccccc12,6,/,/,/,49,/
COc1cccc2sc(Nc3nnc(-c4cccs4)o3)nc12,68,-7,63,92*,20,65*
Cc1ccccc1Cn1cc(NS(=O)(=O)c2cn(C)nc2C)cn1,/,5,/,-1,16,3
CC1CCN(CCCN2C(=O)C3C(C(=O)Nc4ccc(Cl)cc4)C4C=CC3(O4)C2C(=O)NC2CCCCC2)CC1 (configuration not stated),-1,-9,-5,3,30,2
COc1ccc(O)c(/C=N/NC(=S)Nc2cccnc2)c1,76*,3,50,0,16,-6
CCN(CC)CCn1c(N)nc2ccccc21,-1,-2,-20,-2,7,30
CCCn1c(N)c(N2CCCCC2)c(=O)n(CC(=O)Nc2ccccc2C(F)(F)F)c1=O,0,/,-18,/,9,/
CCOc1cc(S(=O)(=O)NCCCN2CCOCC2)ccc1F,-10,-2,-8,5,7,2
S=C(Nc1ccc(Nc2ccccc2)cc1)NC1CCCCCC1,23,-5,78*,17,39,55*
SMILES,Beta apoptosis,Calb FLC,CSC inhib,SKKanGAS inh,Mdm2 MdmX PPI,T cruzi repl
CCOC(=O)c1c(NC(=O)CSc2ncccn2)sc2c1CCN(Cc1ccccc1)C2,/,6,/,-3,/,56*
Cc1cc(C)cc(N(C(=O)c2csnn2)C(C(=O)NC(C)(C)C)c2cccnc2)c1 (configuration not stated),-1,4,-12,4,-12,1
Cc1cc(C)cc(-n2c(C)nc3cc(C(=O)O)ccc32)c1,-1,-6,-7,1,-39,-4
CC(C)NC(=O)N(C)C[C@H]1Oc2ccc(NC(=O)C3CC3)cc2C(=O)N([C@H](C)CO)C[C@@H]1C,1,/,15,/,-53,/
O=S(=O)(c1ccc(F)cc1)c1nc(-c2ccccc2F)oc1N1CCCCC1,1,11,-4,13,-45,71*
CC(=O)Nc1ccc(S(=O)(=O)N(C)CC(=O)OC(C)C(=O)NC2CCCCC2)cc1 (configuration not stated),-3,-2,-5,-6,-3,-2
CCN(CC)P(=O)(Nc1ccc(C)cc1Br)c1ccc(N(C)C)cc1NC(=O)c1ccco1 (configuration not stated),-5,18,67,37,15,64*
COC(=O)c1ccc(NC(=O)CCN2C(=O)NC(C)(C)C2=O)cc1,0,/,-3,/,22,/
CCCCCCCOc1ccc(OC(=O)c2cccnc2)cc1,2,-22,96*,-2,26,57*
CCOC(=O)c1c(NC(=S)NC)sc2c1CC(C)(C)SC2,8,91*,4,8,10,-9
CN(C)C(=O)c1cc(C(=O)c2ccccc2F)c[nH]1,-8,6,-10,-2,-21,3
CCOc1ccc2c(c1)-c1c(ssc1=S)C(C)(C)N2C(=O)c1ccco1,11,8,85*,8,35,-19
Brc1ccc(-c2nnc(-c3ccccc3)c(N3CCSCC3)n2)cc1,2,-8,1,9,-29,26
Cc1cc(C)c2c(=O)n(CC(=O)Nc3ccc(Cl)cc3)sc2n1,5,-8,?,-2,8,60*
C/C=C(\C)CN1CCC(n2nccc2NC(=O)c2ccc(OC)cc2)CC1,-4,-2,7,-12,-4,66*
CCCOc1c(Cl)cc(C(=O)Nc2ccc3c(c2)OCO3)cc1OCC,15,1,79*,8,39,40
CC(C)(C)c1ccc(NC(=O)Cn2cnc3cc([N+](=O)[O-])ccc3c2=O)cc1,/,2,-11,-3,1,72*
COc1ccc(CCNC(=O)COC(=O)CNS(=O)(=O)c2ccc(SC)c([N+](=O)[O-])c2)cc1,3,/,/,/,-6,/
Cc1c[n+](CC(=O)c2ccccc2)c(C)cn1,-3,-17,-3,-6,-3,-10
N=C(N)SCc1cn(-c2ccccc2)nc1-c1ccc(Br)cc1,/,-22,/,34,/,55*
